Laboratory results taken from paper PMC7439261 (ACS Omega, 2020).
≈ marks a conversion by molar mass, not a printed value.

Tests used:
[1] = test system: test strains of H. pylori; test: Broth dilution bioassay MIC/MBC, text summary over test strains; assay type: cell-based; conditions: Helicobacter pylori, ATCC51932
[2] = biological target: H. pylori ATCC 43504 urease (Helicobacter pylori, UniProt P69996); test: Urease inhibition, salicylate-hypochlorite method; assay type: biochemical; conditions: for slope ± SE: slope of dose-response curve of percentage of urease inhibition
Procedure, shortened: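 Crude H. pylori ATCC 43504 urease, 0.25 μg (0.04 U), in EDTA–sodium phosphate buffer pH 7.3, was preincubated with test compound at 37 °C for 90 min at 50 rpm. Urea solution (10 mM, as added) was then incubated for 30 min. Ammonia was measured by the salicylate–nitroprusside/alkaline hypochlorite method at 625 nm. Thiourea was the reference inhibitor. IC50 is molar. Triplicates, three independent experiments.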

[3] = Sulforhodamine cytotoxicity assay, fibroblast; assay type: cell-based; conditions: human, fibroblast cells derived from human foreskins
Procedure, shortened: (§1)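 Cells were grown in EMEM with 10% FBS, 2 mM L-glutamine, 20 mM HEPES and antibiotics at 37 °C, 5% CO2. Passages were 4–20 for HeLa, MCF7 and Jurkat, and 2–5 for fibroblasts. Seeding per well for 24 h: HeLa 5×10^3, MCF7 and fibroblast 10^4, Jurkat 5×10^4. Test compound (0–200 mg/L, in DMSO) was added for 48 h. Cells were fixed with cold TCA, stained with 0.2% SRB, solubilised in 10 mM Tris and read at 492 nm. Camptothecin was the positive control. Triplicates, three independent experiments.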

[4] = Sulforhodamine cytotoxicity assay, text summary over four cell lines; assay type: cell-based; conditions: human
Procedure, shortened: as §1

H. pylori OX.67 = test: Broth dilution bioassay MIC/MBC, OX.67; assay type: cell-based, Helicobacter pylori; conditions: Helicobacter pylori; for MIC: OX.67, 48 h, H. pylori OX.67, broth dilution, 48 h; for MBC: OX.67, 72 h
H. pylori ATCC 43504 [5] = test: Effect on morphology; assay type: cell-based, Helicobacter pylori
[6] = Sulforhodamine cytotoxicity assay, MCF7; assay type: cell-based; conditions: human, MCF7 cells
Procedure, shortened: as §1

H. pylori OX.63 = test: Broth dilution bioassay MIC/MBC, OX.63; assay type: cell-based, Helicobacter pylori; conditions: Helicobacter pylori; for MIC: OX.63, 48 h, H. pylori OX.63, broth dilution, 48 h; for MBC: OX.63, 72 h
[7] = test system: H. pylori ATCC 43504 biofilm formation; test: Biofilm formation inhibitory assay; assay type: cell-based, Helicobacter pylori; conditions: 48 h
H. pylori OX.83 = test: Broth dilution bioassay MIC/MBC, OX.83; assay type: cell-based, Helicobacter pylori; conditions: Helicobacter pylori; for MIC: OX.83, 48 h, H. pylori OX.83, broth dilution, 48 h; for MBC: OX.83, 72 h
[8] = Sulforhodamine cytotoxicity assay, HeLa; assay type: cell-based; conditions: human, HeLa cells
Procedure, shortened: as §1

H. pylori ATCC 43504 [9] = test: Broth dilution bioassay MIC/MBC, ATCC 43504; assay type: cell-based; conditions: Helicobacter pylori; for MIC: ATCC43504, 48 h; for MBC: ATCC43504, 72 h
H. pylori OX.64 = test: Broth dilution bioassay MIC/MBC, OX.64; assay type: cell-based, Helicobacter pylori; conditions: Helicobacter pylori; for MIC: OX.64, 48 h, H. pylori OX.64, broth dilution, 48 h; for MBC: OX.64, 72 h
H. pylori OX.22 = test: Broth dilution bioassay MIC/MBC, OX.22; assay type: cell-based; conditions: Helicobacter pylori; for MIC: OX.22, 48 h; for MBC: OX.22, 72 h
[10] = Sulforhodamine cytotoxicity assay, Jurkat; assay type: cell-based; conditions: human, Jurkat cells
Procedure, shortened: as §1

H. pylori ATCC 43504 [11] = test: Time-killing assay; assay type: cell-based, Helicobacter pylori
Procedure, shortened: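 H. pylori ATCC 43504 in 10% NBS-supplemented Brucella broth in 96-well plates, by broth microdilution. Inoculum suspension 5×10^6 CFU/mL; DMSO final ≤2.5%. Test compound was used at concentrations from MIC to MBC, alongside an untreated control. Viability was counted by plate colony count at 0, 6, 12, 18, 24, 36 and 48 h.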

H. pylori ATCC 51932 = test: Broth dilution bioassay MIC/MBC, ATCC 51932; assay type: cell-based; conditions: Helicobacter pylori; for MIC: ATCC51932, 48 h; for MBC: ATCC51932, 72 h

Chain of H. pylori ATCC 43504 urease (P69996 whole entry): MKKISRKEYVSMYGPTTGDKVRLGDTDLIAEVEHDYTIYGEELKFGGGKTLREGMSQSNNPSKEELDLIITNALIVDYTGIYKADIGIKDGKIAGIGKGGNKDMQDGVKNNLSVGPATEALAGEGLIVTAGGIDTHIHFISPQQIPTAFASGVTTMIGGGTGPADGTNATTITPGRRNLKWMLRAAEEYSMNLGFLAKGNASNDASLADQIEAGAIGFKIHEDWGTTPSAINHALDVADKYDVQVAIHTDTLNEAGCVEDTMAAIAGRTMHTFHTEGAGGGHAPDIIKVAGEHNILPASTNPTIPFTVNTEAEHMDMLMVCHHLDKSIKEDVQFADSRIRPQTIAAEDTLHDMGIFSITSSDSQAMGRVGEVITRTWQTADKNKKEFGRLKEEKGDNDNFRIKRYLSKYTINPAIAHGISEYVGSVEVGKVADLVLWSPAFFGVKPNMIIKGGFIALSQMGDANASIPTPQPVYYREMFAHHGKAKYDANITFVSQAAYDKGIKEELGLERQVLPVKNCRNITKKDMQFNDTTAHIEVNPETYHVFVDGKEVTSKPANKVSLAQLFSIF
Chain of H. pylori ATCC 43504 urease (P14916 whole entry partner): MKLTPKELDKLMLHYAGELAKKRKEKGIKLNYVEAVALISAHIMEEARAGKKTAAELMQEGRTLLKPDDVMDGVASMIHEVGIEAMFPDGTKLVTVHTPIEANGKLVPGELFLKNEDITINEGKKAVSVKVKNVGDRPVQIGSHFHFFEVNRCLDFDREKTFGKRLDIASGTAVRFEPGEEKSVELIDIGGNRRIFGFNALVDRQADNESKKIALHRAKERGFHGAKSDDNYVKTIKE

SMILES | MIC [1] | IC50 [2] | slope ± SE [2] | CC50 at 48 h [3] | CC50 at 48 h [4] | MIC (H. pylori OX.67) | MBC (H. pylori OX.67) | conversion to the coccoid form (H. pylori ATCC 43504 [5]; 500 mg/L) | MIC (H. pylori OX.63) | MBC (H. pylori OX.63) | MIC (H. pylori OX.83) | MBC (H. pylori OX.83) | MIC (H. pylori ATCC 43504 [9]) | MBC (H. pylori ATCC 43504 [9]) | MIC (H. pylori OX.64) | MBC (H. pylori OX.64) | MIC (H. pylori OX.22) | MBC (H. pylori OX.22) | MIC (H. pylori ATCC 51932) | MBC (H. pylori ATCC 51932) | further results
O=C1C[C@@H](c2ccc(O)cc2)Oc2cc(O)cc(O)c21 [NRG, naringenin] | 100 µg/mL (≈ 367 µM) | 575 µM | 1.38 ± 0.045 | 133 µg/mL (≈ 490 µM) | 46.6 to 133 µg/mL (≈ 171 to 490 µM) | 100 µg/mL (≈ 367 µM) | 1000 µg/mL (≈ 3670 µM) | 16.5% | 100 µg/mL (≈ 367 µM) | 1000 µg/mL (≈ 3670 µM) | 100 µg/mL (≈ 367 µM) | 1000 µg/mL (≈ 3670 µM) | 100 µg/mL (≈ 367 µM) | 1000 µg/mL (≈ 3670 µM) | 100 µg/mL (≈ 367 µM) | 1000 µg/mL (≈ 3670 µM) | 100 µg/mL (≈ 367 µM) | 1000 µg/mL (≈ 3670 µM) | 100 µg/mL (≈ 367 µM) | 1000 µg/mL (≈ 3670 µM) | conversion to the coccoid form (H. pylori ATCC 43504 [5]; 1000 mg/L): 95%; CC50 at 48 h [6]: 93.7 µg/mL (≈ 344 µM); reduction of biofilm formation ([7]; 1/2 × MIC (NRG 50 mg/L, MCT 75 mg/L)): 85.9%; reduction of biofilm formation ([7]; 1/4 × MIC (NRG 25 mg/L)): 52.7%; CC50 at 48 h [8]: 65.2 µg/mL (≈ 239 µM); CC50 at 48 h [10]: 46.6 µg/mL (≈ 171 µM); reduction of viability (H. pylori ATCC 43504 [11]; at the MIC, 48 h): ~1 log10; reduction of viability (H. pylori ATCC 43504 [11]; five times the MIC, 24 h): ~2.5 log10; reduction of viability (H. pylori ATCC 43504 [11]; five times the MIC, 36 h): ~4 log10
O=C(O)c1ccc(O)c(O)c1 [PCA, protocatechuic acid] | 250 µg/mL (≈ 1620 µM) | 486 µM | 2.00 ± 0.075 | > 200 µg/mL | > 200 µg/mL | 250 µg/mL (≈ 1620 µM) | 1500 µg/mL (≈ 9730 µM) | not significantly different from that in the control group | 250 µg/mL (≈ 1620 µM) | 1500 µg/mL (≈ 9730 µM) | 250 µg/mL (≈ 1620 µM) | 1500 µg/mL (≈ 9730 µM) | 250 µg/mL (≈ 1620 µM) | 1500 µg/mL (≈ 9730 µM) | 250 µg/mL (≈ 1620 µM) | 1500 µg/mL (≈ 9730 µM) | 250 µg/mL (≈ 1620 µM) | 1500 µg/mL (≈ 9730 µM) | 250 µg/mL (≈ 1620 µM) | 1500 µg/mL (≈ 9730 µM) | conversion to the coccoid form (H. pylori ATCC 43504 [5]; 1000 mg/L): 12%; CC50 at 48 h [6]: > 200 µg/mL; antibiofilm activity ([7]; at test concentrations (sub-MICs)): did not show antibiofilm activity; CC50 at 48 h [8]: > 200 µg/mL; CC50 at 48 h [10]: > 200 µg/mL; reduction of viability (H. pylori ATCC 43504 [11]; at the MIC, 36 h): ~2 log10; reduction of viability (H. pylori ATCC 43504 [11]; four times the MIC, 48 h): ~6 log10
CC1(C)S[C@@H]2[C@H](NC(=O)[C@H](N)c3ccc(O)cc3)C(=O)N2[C@H]1C(=O)O [amoxicillin] | – | – | – | – | – | 0.031 µg/mL (≈ 0.0848 µM) | 0.125 µg/mL (≈ 0.342 µM) | – | 0.063 µg/mL (≈ 0.172 µM) | 0.25 µg/mL (≈ 0.684 µM) | 0.063 µg/mL (≈ 0.172 µM) | 0.25 µg/mL (≈ 0.684 µM) | 0.031 µg/mL (≈ 0.0848 µM) | 0.063 µg/mL (≈ 0.172 µM) | 0.031 µg/mL (≈ 0.0848 µM) | 0.125 µg/mL (≈ 0.342 µM) | 0.063 µg/mL (≈ 0.172 µM) | 0.25 µg/mL (≈ 0.684 µM) | 0.063 µg/mL (≈ 0.172 µM) | 0.125 µg/mL (≈ 0.342 µM) | –
